# A selection: hits, their analogues and other compounds. The true share with any hit is near 2.9%.
# PRMT1 inh = PRMT1 methyltransferase inhibitors, primary screen, biochemical, fluorescence polarization | Protein arginine N-methyltransferase 1 (Homo sapiens), Q99873 | recombinant PRMT1, activity-based probe fluorescence polarization | inhibition, % at 2.79 µM | hit rate 1.3% among 370,000;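 active means inhibition above about 21% made by adding two undisclosed values, limit read from the data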
# Target sequence (Q99873 whole entry, looked up): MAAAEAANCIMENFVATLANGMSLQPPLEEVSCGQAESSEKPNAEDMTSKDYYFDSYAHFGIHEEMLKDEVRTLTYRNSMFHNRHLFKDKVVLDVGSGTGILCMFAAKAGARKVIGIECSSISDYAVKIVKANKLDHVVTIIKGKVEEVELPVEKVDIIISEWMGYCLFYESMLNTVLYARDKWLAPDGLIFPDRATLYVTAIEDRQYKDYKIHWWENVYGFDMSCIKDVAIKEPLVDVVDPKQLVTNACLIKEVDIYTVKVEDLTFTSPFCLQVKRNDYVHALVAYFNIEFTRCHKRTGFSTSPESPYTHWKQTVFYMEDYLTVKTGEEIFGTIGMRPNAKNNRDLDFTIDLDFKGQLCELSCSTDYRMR
# TCR CD3 inh = inhibitors of human TCR-CD3 interaction, primary screen, biochemical, fluorescence, TAMRA-labeled TCR probe; T-cell receptor (TCR); inhibition, % at 9.4 µM; hit rate 0.37% among 360,000; in the data active means inhibition above about 19%;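 further: recombinant mutant TCR 2C K166C tagged with TAMRA read by polarization; 0% = receptor in buffer alone and 100% = receptor with positive control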
# SIAE primary = human SIAE inhibitors, primary screen, biochemical, fluorescence polarization, FP-Rh probe, 1536-well HTS. SIAE FP-Rh probe binding. inhibition, % at 9.66 µM. hit rate 0.69% among 370,000. Sialate O-acetylesterase (Homo sapiens), Q9HAT2. AID 1053197, 2014;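 active means inhibition above a cutoff: mean of compounds within the control limits plus 3 SD of those, cut at about 17% in these data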;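 further: 0% = plate median of compound wells and 100% = probe without SIAE protein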
# HTRA1 inh = HTRA1 serine protease inhibitors, primary screen, biochemical, fluorescence polarization, HTS | Q92743 | recombinant HTRA1, FP-rhodamine activity-based probe | inhibition, % at 5.96 µM | hit rate 0.5% among 340,000; in the data active means inhibition above about 36%;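 further: 0% = enzyme with DMSO and 100% = wells lacking enzyme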
# ABHD4 inh = ABHD4 inhibitors, primary screen, biochemical, fluorescence polarization, mouse. (Lyso)-N-acylphosphatidylethanolamine lipase (Mus musculus), Q8VD66. purified mABHD4, FP-Rh probe fluorescence polarization. inhibition, % at 8.92 µM. hit rate 0.54% among 370,000. AID 720543, 2013;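 active means inhibition exceeding the mean over every tested compound plus 3 SD, cut at about 30% in these data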;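 further: 0% = plate median of compound wells and 100% = S159A mutant with DMSO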
#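 Test system: mouse ABHD4 enzyme, wild type. Reagent: FP-Rh fluorescent activity-based probe, added after compound pre-incubation. Timing: pre-incubation 45 min, probe exposure 60 min, at 25 °C. Technique: FP readout, ex 525 nm / em 598 nm. Benchmarks: high control S159A mutant with DMSO, low control median of compound wells.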
# PAD4 FP inh = human PAD4 inhibitors, primary screen, biochemical, fluorescence polarization, 1536-well format. hit rate 0.41% among 330,000. Protein-arginine deiminase type-4 (Homo sapiens), Q9UM07. AID 485272, 2010. recombinant PAD4, RCA probe fluorescence polarization. inhibition, % at 6.36 µM;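 active means percent inhibition above a cutoff equal to the mean of all tested compounds plus 3 SD, cut at about 15% in these data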;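 further: 0% = PAD4 with RCA probe and DMSO and 100% = probe without PAD4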
# SIAE confirm = human SIAE inhibitors, retest, confirmation, biochemical, fluorescence polarization, FP-Rh probe, triplicate; shares compounds with SIAE primary; SIAE FP-Rh activity-based probe; inhibition, % at 9.66 µM; hit rate 13% among 2,300;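 active means mean inhibition of the replicates above the hit cutoff set in the primary screen, cut at about 17% in these data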;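 further: 0% = SIAE with DMSO and probe and 100% = probe without SIAE; inhibitors lower polarization as more probe stays unbound to SIAE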
# An asterisk follows results filed as active; / = no result given.
SMILES,PRMT1 inh,TCR CD3 inh,SIAE primary,HTRA1 inh,ABHD4 inh,PAD4 FP inh,SIAE confirm
C=CCOc1ccc(/C=N/NC(=O)c2cc3c(OC)cc(OC)cc3[nH]2)cc1,0,1,27*,21,-5,1,-18
O=C(NCc1ccco1)c1cccnc1Cl,-2,-2,4,3,0,1,/
COc1ccc(NS(=O)(=O)c2cccs2)cc1S(=O)(=O)N1CCCCC1,-1,-5,19*,4,1,-1,0
NNC(=O)CC1=NNC(=O)C1,2,-4,19*,4,-1,/,0
C=CCn1c(SCC(=O)c2ccc(OC)cc2)nnc1-c1cc2cccc(OC)c2o1,-4,-1,-5,0,4,-2,/
O=C(NCCO)c1cccc(Nc2nc(-c3ccccc3)c3cc(Cl)ccc3n2)c1,-1,2,21*,-59,-15,-1,-29
COc1cc(OC)cc(C(=O)NCCN2C(=O)C3C4C=CC(C4)C3C2=O)c1 (centres undefined),0,/,3,/,5,/,/
Nc1ncnc2c1ncn2[C@@H]1O[C@H](C(=O)N[C@@H](CCc2ccccc2)C(=O)N2CCN(CC(=O)N3CCCC3)CC2)[C@@H](O)[C@H]1O,3,-1,29*,/,6,/,121*
COC(=O)[C@]12C[C@H](CC(=O)NCc3cccs3)C(=O)N(Cc3cccc4ccccc34)C1=C[C@H](C(C)C)O[C@@H]2C1CC1,-3,/,-2,/,-13,/,/
Cc1[nH]c2ccccc2c1/C=N/NC(=O)C1CC1(c1ccccc1)c1ccccc1 (centres undefined),3,-6,27*,0,-2,-6,2
Cc1c(C(=O)N2CCN(c3ccccn3)CC2)cccc1[N+](=O)[O-],0,-8,18*,-2,5,2,-5
Cc1cc(C)cc(N(CC(=O)NC2CCC(C)CC2)S(=O)(=O)c2cccs2)c1 (centres undefined),0,/,1,/,19,/,/
CN(C)S(=O)(=O)c1cccc(C(=O)NC2CCSc3ccccc32)c1 (centres undefined),-2,3,25*,1,4,4,-4
Brc1ccc(-c2nc(-c3ccncc3)no2)cc1,1,2,-6,1,5,-2,/
CCOC(=O)C(NC(=O)CC)(Nc1ccccc1)C(F)(F)F (centres undefined),-1,-6,4,4,0,0,/
O=C1c2ccccc2C(Nc2ccc3c(c2)OCO3)N1Cc1ccco1 (centres undefined),12,-3,19*,24,18,-1,6
C[C@H]1[C@H](NC(=O)c2ccc(Cl)cc2)CC[C@@]23CCCN2C(=O)CCC[C@@H]13,3,/,-6,/,2,/,/
COc1cccc(CCNC(=O)CC2C(=O)NCCN2CC(C)(C)C)c1 (centres undefined),2,9,17*,-2,3,-6,-2
CCN(CC)c1ccc(/C=N/NC(=O)c2cccc(S(=O)(=O)N3CCOCC3)c2)c(O)c1,1,-2,20*,21,15,2,11
COc1ccc(-n2c(=S)[nH]c3cc(C(=O)Nc4cc(OC)c(OC)c(OC)c4)ccc3c2=O)c(OC)c1,-5,-1,17*,1,-1,-2,2
CCn1c(=O)n(CC(=O)N2CCCC2)c(=O)c2ccccc21,0,/,3,/,1,/,/
O=C(c1ccc(F)cc1Cl)N1CCCC(c2nc(-c3cccs3)no2)C1 (centres undefined),1,/,-2,/,1,/,/
N#Cc1c(N)c(C#N)c(-c2ccc(O)cc2)c2c1CCCC2,-3,11,-4,-5,-36,-3,/

# Screening results: PubChem, The Scripps Research Institute Molecular Screening Center
